The source of these data is PubChem BioAssay.

The structures appear in SMILES notation. Activity calls are given as the source filed them.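 How the source made its calls, unless noted: active means NADPH fluorescence slope more negative than the mean of all samples by about 3 SD, 99.7% confidence; inactive means the rest.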

Assay [1] is described as follows: inhibitors of TNFa-induced NFkB p65 translocation, primary screen, imaging, HUVEC, MLSMR starter and 10KST1 sets (AID 438;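 active means inhibition above 20% together with a positive visual image hit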;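 further: compound added about 3h40 before a 20 min TNFalpha stimulation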;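 on inhibition: signal is the nuclear over cytoplasmic p65 intensity ratio per well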). Conditions: HUVEC TNFa-induced p65 nuclear translocation; cell count: measured here: nuclei count (cytotoxicity indicator), at 2.08 µM; inhibition: at 2 µM, stronger effect = higher value, 0% TNFa-plus-vehicle, 100% no-TNFa wells.
Assay [2] in a line: inhibitors of mutant huntingtin aggregation, primary screen, imaging, exon1htt(103Q)mCFP cells, high-content imaging (AID 483;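 active means visual image review flags a hit and inhibition of aggregation exceeds 20%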;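 further: compound exposure lasted 3 days before fixation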;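 on nuclei count: percent of the per-plate median nuclei count of sample wells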). The settings on record: exon1htt(103Q)mCFP cell line, aggregate imaging, at 2 µM; inhibition of aggregation: stronger effect = higher value; nuclei count: measured here: cell count, toxicity.
A short description of assay [3]: inhibitors of E-selectin induction by TNFa, primary screen, imaging, HUVEC, immunofluorescence, MLSMR starter and 10KST1 sets (AID 487;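 active means visually confirmed hit in the image check and inhibition above 20%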;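 on inhibition: signal is fraction of cell area covered by stained E-selectin grains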;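 on nuclei count: 100% = median nuclei count of all wells on the same plate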). Conditions: HUVEC TNFalpha-induced E-selectin immunofluorescence imaging, at 2 µM; inhibition: stronger effect = higher value; nuclei count: measured here: cell number, toxicity.
The target of assay [4] is Voltage-gated potassium channel subunit beta-2 (Rattus norvegicus) (UniProt P62483). In words: KvBeta enzyme negative modulators, primary screen, biochemical, NADPH fluorescence (AID 622;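 active means fluorescence slope higher than the sample average by over 3 SD, cut at about -0.22 in these data, passing the limit was not always enough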;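 further: slope of raw intensity against log time taken from 70 to 1610 s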). The settings on record: recombinant KvBeta, 4-cyanobenzaldehyde reduction, at 10 µM, stronger effect = higher value.
Sequence of Voltage-gated potassium channel subunit beta-2 (Rattus norvegicus) (P62483 whole entry, looked up): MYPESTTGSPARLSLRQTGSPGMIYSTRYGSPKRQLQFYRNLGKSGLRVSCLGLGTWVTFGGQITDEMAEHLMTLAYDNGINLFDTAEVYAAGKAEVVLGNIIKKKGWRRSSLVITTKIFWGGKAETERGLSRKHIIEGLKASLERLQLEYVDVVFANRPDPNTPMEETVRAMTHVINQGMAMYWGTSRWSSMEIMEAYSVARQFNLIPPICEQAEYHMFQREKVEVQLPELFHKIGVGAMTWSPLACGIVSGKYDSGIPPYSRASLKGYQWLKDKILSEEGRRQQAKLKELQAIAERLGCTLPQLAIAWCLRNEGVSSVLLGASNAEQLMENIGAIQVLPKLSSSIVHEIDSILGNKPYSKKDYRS
For assay [5] the target is unchanged. In words: KvBeta positive modulators, primary screen, biochemical, NADPH fluorescence (AID 623).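 Further: fluorescence intensity change per second fitted from 20 to 320 s.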 The settings on record: Recombinant KvBeta, NADPH fluorescence decrease slope, 10 min; at 10 µM; stronger effect = lower value.
Assay [6] addresses Muscarinic acetylcholine receptor M4 (Homo sapiens) (UniProt P08173). Nature of the assay: compounds altering M4/GIRK thallium flux, either direction, primary screen, M4 allosteric agonist project, cell-based, HEK293 M4/GIRK, BTC-AM (AID 625;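 active means fluorescence slope after compound addition differing from the mean of all tested samples at 99.7% confidence, mostly higher but some lower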;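 further: thallium influx through GIRK channels coupled to M4 in HEK293 cells with BTC-AM dye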). Conditions: at 10 µM, actives lie on both sides. The gist of the method: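 Material – HEK293 cells with M4 receptor and GIRK channels · Buffer or medium – pH 7.3 thallium assay buffer · Doses – one dose, 10 µM final · Timing – cells overnight at 37 °C, BTC-AM loading 1 h, reads 2 min total · Measured by – kinetic fluorescence with BTC-AM dye · Controls – carbachol and DMSO controls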

A short description of assay [7]: inhibitors of Sendai virus-induced IRF3 signaling, primary screen, TLR/RLR signaling modifier project, cell-based, Sendai virus stimulus, luciferase, 10K MLSCN set (AID 602276;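 active means inhibition at or above 50% at 10 µM; inactive means inhibition below 50%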;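 further: firefly luciferase from ISG56 promoter only with Renilla not read in this screen; 0% = Sendai virus plus DMSO and 100% = medium plus DMSO without virus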). Conditions: HEK293 RL24 IRF3 luciferase reporter, at 10 µM, stronger effect = higher value.
Assay [8] can be described thus: inhibitors of poly I:C-induced TLR3 signaling, primary screen, cell-based, poly I:C stimulus, luciferase, 10K MLSCN set (AID 602277;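 active means inhibition of the reporter signal at or above 50%; inactive means inhibition below 50%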). Conditions: HEK293-TLR3 RL24 IRF3 luciferase reporter, at 10 µM, stronger effect = higher value. (In a reporter assay the amount or activity of a reporter protein is the signal.)

Sequence of Muscarinic acetylcholine receptor M4 (Homo sapiens) (P08173 whole entry, looked up): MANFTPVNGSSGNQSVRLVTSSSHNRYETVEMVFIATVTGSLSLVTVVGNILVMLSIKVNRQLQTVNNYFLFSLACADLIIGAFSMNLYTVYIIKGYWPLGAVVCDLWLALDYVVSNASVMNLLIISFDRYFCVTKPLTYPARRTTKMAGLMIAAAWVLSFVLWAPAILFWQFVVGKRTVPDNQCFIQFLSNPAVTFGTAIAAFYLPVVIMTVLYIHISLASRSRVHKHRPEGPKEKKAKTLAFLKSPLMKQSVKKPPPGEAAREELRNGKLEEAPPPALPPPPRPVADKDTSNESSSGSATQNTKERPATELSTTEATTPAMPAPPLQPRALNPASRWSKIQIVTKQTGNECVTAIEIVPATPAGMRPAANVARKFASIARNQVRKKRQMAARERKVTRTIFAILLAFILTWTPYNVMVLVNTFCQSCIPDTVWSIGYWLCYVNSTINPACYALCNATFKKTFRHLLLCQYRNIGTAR

On to `O=C(NCc1ccco1)c1noc2c1CCCCC2`, for which the cell count in assay [1] is 245. Moreover, the inhibition (commonly the relative decrease from the control value, in per cent) in assay [1] is 1.3% (inactive); in assay [3], -32.5% (inactive); in assay [7], -4% (inactive); in assay [8], -51.6% (inactive). Also, the inhibition of aggregation in assay [2] was 1.9% (inactive). For the same compound, the nuclei count was determined as 103% in assay [2] and 117% in assay [3]. Moreover, the values for the fluorescence slope in assay [4] and in assay [6] were -0.549 (inactive) and 0.00608 (inactive), respectively. Further, in assay [5], the NADPH fluorescence slope was -2.4e-05 (inactive).
With `COc1ccc(S(=O)(=O)NC(CC(=O)NCc2ccco2)c2ccco2)cc1` (centres undefined), the cell count in assay [1] is 621. In addition, the inhibition in assay [1] was 8.2% (inactive); in assay [3], -67.3% (inactive); in assay [7], 19.3% (inactive); in assay [8] it was 20.6% (inactive). Further, the inhibition of aggregation in assay [2] is 0.5% (inactive). For the same compound, the nuclei count in assay [2] amounted to 114%; in assay [3], 97.1%. Further, the values for the fluorescence slope in assay [4] and in assay [6] were -0.566 (inactive) and 0.00653 (inactive), respectively. For the same compound, the NADPH fluorescence slope in assay [5] was -3e-05 (inactive).
As to `CCOC(=O)N1CCC(NC(=O)CCc2c(C)nc3c(c(C)nn3C(C)(C)C)c2C)CC1`, in assay [1], the cell count amounted to 650. In addition, the inhibition in assay [1] is 2.6% (inactive); in assay [3], -8.7% (inactive); in assay [7] it was 11% (inactive); in assay [8], -3.64% (inactive). In assay [2], the inhibition of aggregation is 7.1% (inactive). Besides, the figures for the nuclei count in assay [2] and in assay [3] were 138% and 106%, respectively. For the same compound, the fluorescence slope in assay [4] was -0.397 (inactive); in assay [6] it was 0.00517 (inactive). The NADPH fluorescence slope in assay [5] was 3.3e-05 (inactive).
In the case of `O=C1COc2ccc(C(=O)NCc3ccco3)cc2N1`, in assay [1], the cell count is 668. The inhibition is -0.8% (inactive) in assay [1], 85.2% (active) in assay [3], -3.82% (inactive) in assay [7] and 9.4% (inactive) in assay [8]. Also, the inhibition of aggregation in assay [2] was -4.2% (inactive). The nuclei count in assay [2] was 79.6%; in assay [3] it was 82.3%. Also, the fluorescence slope in assay [4] was -0.575 (inactive); in assay [6], 0.00601 (inactive). Also, the NADPH fluorescence slope in assay [5] is -3.7e-05 (inactive).
Consider `CC(=O)NCC(=O)OC(C)C(=O)Nc1ccc(C(C)=O)cc1` (centres undefined), for which the cell count in assay [1] was determined as 413. Also, the inhibition in assay [1] is -12.7% (inactive); in assay [3], -12.6% (inactive); in assay [7], -0.376% (inactive); in assay [8], 0.897% (inactive). For the same compound, the inhibition of aggregation in assay [2] was 6.4% (inactive). In addition, the nuclei count in assay [2] was found to be 116%; in assay [3] it was 115%. Besides, the fluorescence slope is -0.591 (inactive) in assay [4] and 0.0073 (inactive) in assay [6]. In assay [5], the NADPH fluorescence slope was -4.9e-05 (inactive).
In the case of `CCc1nnc(NC(=O)c2ccc(-c3cccc(C(F)(F)F)c3)o2)s1`, the cell count in assay [1] is 730. Further, the inhibition in assay [1] was -2.9% (inactive); in assay [3], -24.2% (inactive); in assay [7], -0.00167% (inactive); in assay [8] it was -0.904% (inactive). Further, the inhibition of aggregation in assay [2] is 43.6% (inactive). The nuclei count stood at 76.5% in assay [2] and 99.1% in assay [3]. The values for the fluorescence slope in assay [4] and in assay [6] were -0.528 (inactive) and 0.00667 (inactive), respectively. The NADPH fluorescence slope in assay [5] is -4.6e-05 (inactive).
Turning to `Cn1c(CCCNC(=O)c2ccccc2)nc2ccccc21`, the cell count in assay [1] is 761. The inhibition in assay [1] is -25.8% (inactive); in assay [3], -49.3% (inactive); in assay [7], 13.2% (inactive); in assay [8] it was 1.35% (inactive). The inhibition of aggregation in assay [2] is -0.3% (inactive). For the same compound, the nuclei count in assay [2] came out at 104%; in assay [3], 131%. The figures for the fluorescence slope in assay [4] and in assay [6] were -0.275 (inactive) and 0.00743 (inactive), respectively. Moreover, in assay [5], the NADPH fluorescence slope was -5.3e-05 (inactive).
Turning to `Cn1cccc1C1NC(=O)c2c(sc3c2CCC(C(C)(C)C)C3)N1` (centres undefined), the cell count in assay [1] is 495. Besides, the inhibition is 1.7% (inactive) in assay [1], -107% (inactive) in assay [3], -3.95% (inactive) in assay [7] and -48.7% (inactive) in assay [8]. For the same compound, the inhibition of aggregation in assay [2] was -10.6% (inactive). Moreover, the results for the nuclei count in assay [2] and in assay [3] were 93% and 127%, respectively. In addition, the fluorescence slope in assay [4] was -0.19 (inactive); in assay [6], 0.00584 (inactive). In addition, in assay [5], the NADPH fluorescence slope was -1.5e-05 (inactive).
As for `CCOCCn1cnc2sc(C(=O)NCC(=O)OCC)c(C)c2c1=O`, the cell count in assay [1] was determined as 425. Also, the inhibition was 7.9% (inactive) in assay [1], -256% (inactive) in assay [3], -2.53% (inactive) in assay [7] and -16% (inactive) in assay [8]. For the same compound, in assay [2], the inhibition of aggregation is -1.3% (inactive). The nuclei count in assay [2] was 107%; in assay [3] it was 165%. Moreover, the fluorescence slope in assay [4] is -0.55 (inactive); in assay [6], 0.00587 (inactive). Moreover, the NADPH fluorescence slope in assay [5] is -2.6e-05 (inactive).
Turning to `CC(=O)SCC(=O)N=c1sc2cc(F)ccc2n1C`, the cell count in assay [1] is 491. For the same compound, the inhibition was 1.1% (inactive) in assay [1], 3.4% (inactive) in assay [3], 3.65% (inactive) in assay [7] and 2.45% (inactive) in assay [8]. For the same compound, in assay [2], the inhibition of aggregation was -2.8% (inactive). The nuclei count was found to be 91.7% in assay [2] and 104% in assay [3]. Also, the values for the fluorescence slope in assay [4] and in assay [6] were -0.493 (inactive) and 0.00565 (inactive), respectively. Also, in assay [5], the NADPH fluorescence slope was 4.8e-06 (inactive).
`CN(C)/C=c1\sc2c(C#N)cc(C(=O)c3ccc(Br)cc3)n2c1=O`: the cell count in assay [1] is 398. Further, the inhibition in assay [1] was 8.6% (inactive); in assay [3], 0.2% (inactive); in assay [7] it was -3.73% (inactive); in assay [8], 19.1% (inactive). Also, the inhibition of aggregation in assay [2] was 5.6% (inactive). The nuclei count in assay [2] and in assay [3] was 102% throughout. Besides, the fluorescence slope is -0.439 (inactive) in assay [4] and -0.00984 (active) in assay [6]. For the same compound, in assay [5], the NADPH fluorescence slope was -5.9e-05 (inactive).
In the case of `CC(c1nnc(SCC(=O)Nc2sccc2C#N)n1-c1ccc(Cl)cc1)N(C)C` (centres undefined), in assay [1], the cell count is 539. Moreover, the inhibition in assay [1] is -20.1% (inactive); in assay [3], -28.9% (inactive); in assay [7], 17.6% (inactive); in assay [8] it was 25.1% (inactive). Besides, the inhibition of aggregation in assay [2] is 2% (inactive). In addition, the nuclei count in assay [2] turned out to be 101%; in assay [3] it was 143%. The fluorescence slope in assay [4] was -0.463 (inactive); in assay [6] it was 0.00514 (inactive). Further, in assay [5], the NADPH fluorescence slope was -2.7e-05 (inactive).
`COc1ccc(CC(NC(C)=O)C(=O)NC2CCN(C(=O)Nc3ccc(C#N)cc3)CC2)cc1OC` (centres undefined): the cell count in assay [1] amounted to 312. Besides, the inhibition was -1.9% (inactive) in assay [1], -29.9% (inactive) in assay [3], 14.2% (inactive) in assay [7] and 14.3% (inactive) in assay [8]. Also, in assay [2], the inhibition of aggregation was -14.4% (inactive). Also, the nuclei count in assay [2] came out at 102%; in assay [3], 112%. The fluorescence slope in assay [4] was -0.415 (inactive); in assay [6], 0.00714 (inactive). The NADPH fluorescence slope in assay [5] was 8.5e-05 (inactive).
As to `CCOc1ccc(C(=O)N(CN2CCCC2=O)c2ccc(C)cc2)cc1`, in assay [1], the cell count is 385. For the same compound, the inhibition in assay [1] is -1.4% (inactive); in assay [3], 14.5% (inactive); in assay [7] it was -0.0171% (inactive); in assay [8], -43.9% (inactive). Moreover, in assay [2], the inhibition of aggregation is -14.5% (inactive). For the same compound, the nuclei count in assay [2] stood at 118%; in assay [3] it was 84%. The fluorescence slope in assay [4] was -0.53 (inactive); in assay [6] it was 0.0056 (inactive). The NADPH fluorescence slope in assay [5] was -5.9e-05 (inactive).
